Consider 31 compounds from PubChem BioAssay AID1046 (PCMD, 2008).

Screen size: about 220,000 compounds; about 560 (0.25%) were called active.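 How the source made its calls: active means inhibition at or above 40%; inactive means inhibition below 40%.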 This excerpt belongs to a sample that is enriched for actives.

For this experiment, the target named is Prothrombin (Homo sapiens) (UniProt P00734). The experiment can be described thus: blockers of thrombin peptide substrate cleavage – biochemical, 1536-well, fluorogenic AMC substrate, counter-screen for coagulation protease inhibitor project, primary screen (AID 1046).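 Further: 0% = enzyme with no compound and 100% = wells without enzyme.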 Conditions: alpha-thrombin, Boc-VPR-AMC fluorogenic substrate cleavage; at 5 µM; active compounds read high. The procedure, abridged: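 System: Human alpha-thrombin protein | Medium: pH 7.5 Tris (50 mM) with NaCl 150 mM, Tween 20 0.05% | Times: Enzyme reaction carried out at room temperature | Detection: AMC fluorescence, 355/460 nm | Evaluation: Percent inhibition scaled between no-compound controls and no-enzyme blanks | Benchmarks: Enzyme without compound as high, wells lacking enzyme as low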
A general note: A counterscreen serves to expose hits that act by an unwanted route or on another target.
As a reminder, the inhibition is the relative decrease from the control value, in per cent. For the compound `CC1(C)CC(=O)c2cnc3nc4ccccc4n3c2C1`, the inhibition was -14.5% (inactive).
Turning to `CCOC(=O)c1c(NC(=O)C(C)Sc2c[nH]c3ccccc23)sc2c1CCC2` (stereo unspecified), the inhibition is 1.33% (inactive).
With `C=CCN(C(=O)Nc1ccc2c(c1)nc(C)n2C)c1ccccc1`, the inhibition is 43.6% (active).
As for `O=C(CSc1nnnn1-c1ccc(O)cc1)c1ccc(F)cc1`, the inhibition is -1.4% (inactive).
With `COc1ccc(Cl)cc1CSc1ncn[nH]1`, the inhibition was -8.18% (inactive).
Take `Cc1ccc(C(=O)Nc2sc(Cc3ccc4c(c3)OCO4)c(C)c2C(N)=O)cc1`: the inhibition is 2.74% (inactive).
`Cc1ccc(CN2CCN(Cc3cn(C)nc3-c3ccccc3)CC2CCO)o1` (stereo unspecified): the inhibition was 0.78% (inactive).
Regarding `CSc1nc(-c2ccco2)nn1C(=O)CCc1ccccc1`, the inhibition is 99.4% (active).
For `Cc1c(-c2ccccc2)n[nH]c1C(=O)N=Nc1c(O)[nH]c2ccccc12` the value was -11.5% (inactive); for `CCOC(=O)N/N=C1\CC(C)S(=O)(=O)c2ccc(Cl)cc21` (stereo unspecified), 28.2% (inactive).
With `COc1ccccc1N1CCN(c2ccc([N+](=O)[O-])nc2)CC1`, the inhibition is 1.48% (inactive).
Turning to `O=C(Cn1c2[n+](c3ccc(C(F)(F)F)cc31)CCCCC2)Nc1c(F)cccc1F`, the inhibition was -11.3% (inactive).
With `CCn1ncc(CNC(=O)C2(C)CC2(Br)Br)c1C` (stereo unspecified), the inhibition was -5.28% (inactive).
Take `CCn1c(-c2cccnc2Cl)nc2cc(C)c(C)cc21`: the inhibition was 0.78% (inactive).
Take `CCc1ccccc1NC(=O)CN(C)S(=O)(=O)c1ccc2c(c1)c(=O)n(C)c(=O)n2C`: the inhibition was -7.84% (inactive).
For `Cc1ccc(S(=O)(=O)N(C)C)cc1NC(=O)/C=C/c1cccs1`, the inhibition was -6.43% (inactive).
`CC(=O)OCCOCn1cnn2c(=O)c(Br)c(C)nc12`: the inhibition was 0.26% (inactive).
The same measure for `O=C1/C(=C\c2cccnc2)CN(Cc2ccccc2)C/C1=C\c1cccnc1`: 10.5% (inactive); for `Cc1ccc(S(=O)(=O)CC(=O)Nc2c(C)n(C)n(-c3ccccc3)c2=O)cc1`: 46.1% (active); for `O=C(c1[nH]ncc1-c1ccc(Cl)cc1)C1CO1` (stereo unspecified): -4.22% (inactive).
Take `Cc1ccc(NNC(=O)c2cccs2)cc1Cl`: the inhibition is 0.15% (inactive).
For `COc1ccc(-c2nn(C)c(=O)c3ccccc23)cc1NC(=O)COc1ccccc1` the value was 3.07% (inactive); for `c1ccc(-c2nc(NCc3ccco3)c3ccccc3n2)cc1`, 3.14% (inactive); for `CC(=O)NNC(=O)c1csc(Cc2c(Cl)sc3ccc(Cl)cc23)n1`, -1.7% (inactive).
Turning to `CCN1CCN(CC(=O)c2cc(OC)c(OC)c(OC)c2)CC1`, the inhibition was 45.6% (active).
With `CCOC(=O)CSC1=N/C(=C/c2ccc(-n3cncn3)cc2)C(=O)N1C(C)=O`, the inhibition is 86.8% (active).
For the compound `Cc1ccc(S(=O)(=O)/N=C(\CN2CCOCC2)N2CCOCC2)cc1`, the inhibition was -16.3% (inactive).
As for `Cc1ccc2cc(C)c(N3CCC(C)CC3)nc2c1`, the inhibition is -2.54% (inactive).
The same measure for `Cn1nnc(NC(=O)CSc2ncn[nH]2)n1`: -4.19% (inactive); for `CCO[C@@H]1OC(C(=O)NC2CC2)=C[C@H](C)[C@H]1CCCO`: -5.9% (inactive).
On to `Cc1ccc(SCc2c(C(=O)N/N=C/C3CC=CCC3)nnn2-c2nonc2N)cc1` (stereo unspecified), for which the inhibition was -0.65% (inactive).
